Converted amounts (≈) assume the structure as drawn. The source made the active and inactive calls. The rule behind the calls is not given here.
Assays:
Mus musculus [1] = experiment: Antinociceptive activity in CD1 mouse model of mechanical nociception assessed as increase in morphine-induced struggle response latency at 32 mg/kg, sc administered 30 mins before behavioral evaluation co-treated with 32 mg/kg, sc prototypical sigma1 receptor agonist PRE-084 administered 5 min before injection of morphine by paw pressure test; assay type: functional, organism-based
Procedure, shortened: (§1)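 Female CD1 mice (25–30 g) in the paw pressure test. A 450 g blunt cone was pressed on the dorsal hindpaw until a struggle response, and latency (s) was recorded. Each hindpaw was tested twice, alternately, 1 min apart. Morphine (4 mg/kg) or HPMC vehicle was given s.c. 30 min before testing. Test drugs were given s.c. in HPMC 5 min before morphine. Mean ± SEM, 6–8 animals; one-way ANOVA with Bonferroni.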

Cavia porcellus = species on record: Cavia porcellus; experiment: Selectivity index, ratio of Ki for sigma2 receptor in guinea pig brain membrane […]; assay type: cell membranes
Mus musculus [2] = experiment: Antinociceptive activity in CD1 mouse model of mechanical nociception assessed as increase in morphine-induced struggle response latency at 16 to 32 mg/kg, sc administered 30 mins before behavioral evaluation by paw pressure test; assay type: functional, organism-based; procedure, shortened: as §1
Mus musculus [3] = experiment: Antinociceptive activity in CD1 mouse model of mechanical nociception assessed as effect on struggle response latency at 32 mg/kg, sc administered 30 mins before behavioral evaluation by paw pressure test; assay type: functional, organism-based; procedure, shortened: as §1
[4] = Displacement of [3H]-(+)-DTG from sigma2 receptor in guinea pig brain membrane after 120 mins by liquid scintillation counting method; assay type: cell membranes, Cavia porcellus
[5] = biological target: Sigma non-opioid intracellular receptor 1 (Cavia porcellus, UniProt Q60492); experiment: Displacement of [3H]-(+)-pentazocine from sigma1 receptor in guinea pig brain membrane after 150 mins by liquid scintillation counting method; assay type: cell membranes
Sequence of Sigma non-opioid intracellular receptor 1 (Q60492 whole entry): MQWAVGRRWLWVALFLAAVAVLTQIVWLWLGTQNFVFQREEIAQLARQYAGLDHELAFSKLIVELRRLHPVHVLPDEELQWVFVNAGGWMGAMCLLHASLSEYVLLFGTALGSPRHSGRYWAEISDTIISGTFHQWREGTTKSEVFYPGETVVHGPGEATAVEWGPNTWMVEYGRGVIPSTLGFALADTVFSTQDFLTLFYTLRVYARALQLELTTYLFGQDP

Mus musculus [6] = experiment: Antinociceptive activity in sc dosed CD1 mouse model of mechanical nociception assessed as increase in morphine-induced struggle response latency administered 30 mins before behavioral evaluation by paw pressure test; assay type: functional, organism-based; procedure, shortened: as §1
[7] = Enzymatic stability of the compound in human plasma assessed as half life; assay type: ADME, cell-free
Procedure, shortened: (§2)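 Hydrolysis was followed at 37 °C in rat, mouse or human plasma. Half-life (h) and observed rate constant (h⁻¹) were derived; means ± SD of three experiments.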

Plasma [8] = experiment: Enzymatic stability of the compound in mouse plasma assessed observed rate constant; assay type: ADME, cell-free; procedure, shortened: as §2
Mus musculus [9] = experiment: Reversal of 8 mg/kg, sc BD-1063-induced potentiation of morphine-induced antinociceptive activity in CD1 mouse model of mechanical nociception by measuring struggle response latency at 32 mg/kg, sc administered 30 mins before behavioral evaluation by paw pressure test; assay type: functional, organism-based; procedure, shortened: as §1
Homo sapiens = species on record: Homo sapiens; experiment: Binding affinity to dopamine D4.2 receptor (unknown origin) by liquid scintillation counting method
[10] = Chemical stability of the compound at pH 7.4 assessed as half life; assay type: physicochemical; details: buffer
Procedure, shortened: (§3)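 Chemical stability was tested in vitro at 37 °C in aqueous buffer at pH 1.3 (non-enzymatic simulated gastric fluid) or pH 7.4. Half-life and k_obs were reported; means ± SD of three experiments.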

Plasma [11] = experiment: Enzymatic stability of the compound in rat plasma assessed observed rate constant; assay type: ADME, cell-free; procedure, shortened: as §2
[12] = biological target: D(3) dopamine receptor (Rattus norvegicus) (UniProt P19020); experiment: Binding affinity to dopamine D3 receptor in rat olfactory tubercle by liquid scintillation counting method
Sequence of D(3) dopamine receptor (Rattus norvegicus) (P19020 whole entry): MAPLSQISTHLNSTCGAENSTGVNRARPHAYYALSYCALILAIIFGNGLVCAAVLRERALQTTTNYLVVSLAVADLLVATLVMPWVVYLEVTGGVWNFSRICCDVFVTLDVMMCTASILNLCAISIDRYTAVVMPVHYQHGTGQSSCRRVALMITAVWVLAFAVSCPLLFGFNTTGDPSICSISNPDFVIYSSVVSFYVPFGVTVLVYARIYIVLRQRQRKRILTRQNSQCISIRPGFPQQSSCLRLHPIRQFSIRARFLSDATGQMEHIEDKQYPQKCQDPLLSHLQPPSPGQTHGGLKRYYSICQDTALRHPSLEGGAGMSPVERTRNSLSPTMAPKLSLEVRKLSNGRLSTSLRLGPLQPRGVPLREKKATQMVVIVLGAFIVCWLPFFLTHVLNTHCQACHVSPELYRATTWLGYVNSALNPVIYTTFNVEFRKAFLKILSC

[13] = Enzymatic stability of the compound in mouse plasma assessed as half life; assay type: ADME, cell-free; procedure, shortened: as §2
[14] = biological target: Adrenergic receptor alpha-1 (Rattus norvegicus) (UniProt P15823+P23944+P43140); experiment: Binding affinity to adrenergic alpha1 receptor in rat cortex by liquid scintillation counting method
[15] = Chemical stability at pH 1.3 assessed as observed rate constant; assay type: physicochemical; details: buffer; procedure, shortened: as §3
[16] = Aqueous solubility of the compound; assay type: physicochemical
Procedure, shortened: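 Water solubility (mg/mL) was measured experimentally; mean ± SD of three experiments.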

[17] = biological target: T1, 5-hydroxytryptamine receptor 3A (Rattus norvegicus) (UniProt P35563); experiment: Binding affinity to 5-HT3 receptor in rat cortex by liquid scintillation counting method
T1 sequence (whole entry): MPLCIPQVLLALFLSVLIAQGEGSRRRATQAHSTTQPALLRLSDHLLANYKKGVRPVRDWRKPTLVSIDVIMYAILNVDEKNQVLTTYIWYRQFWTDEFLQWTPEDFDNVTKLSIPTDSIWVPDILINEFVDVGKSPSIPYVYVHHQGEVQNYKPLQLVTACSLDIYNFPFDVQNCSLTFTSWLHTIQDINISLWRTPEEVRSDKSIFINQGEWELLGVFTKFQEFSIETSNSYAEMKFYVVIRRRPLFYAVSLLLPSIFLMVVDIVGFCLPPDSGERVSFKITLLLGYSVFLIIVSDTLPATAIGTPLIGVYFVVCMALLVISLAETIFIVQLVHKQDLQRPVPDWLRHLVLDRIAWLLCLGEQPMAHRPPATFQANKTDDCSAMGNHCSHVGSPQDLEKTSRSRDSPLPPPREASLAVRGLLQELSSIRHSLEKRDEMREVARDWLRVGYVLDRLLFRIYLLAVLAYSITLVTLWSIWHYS

[18] = Chemical stability at pH 7.4 assessed as observed rate constant; assay type: physicochemical; details: buffer; procedure, shortened: as §3
[19] = biological target: 5-hydroxytryptamine receptor 2A (Rattus norvegicus) (UniProt P14842); experiment: Binding affinity to 5-HT2A receptor in rat cortex by liquid scintillation counting method
Sequence of 5-hydroxytryptamine receptor 2A (Rattus norvegicus) (P14842 whole entry): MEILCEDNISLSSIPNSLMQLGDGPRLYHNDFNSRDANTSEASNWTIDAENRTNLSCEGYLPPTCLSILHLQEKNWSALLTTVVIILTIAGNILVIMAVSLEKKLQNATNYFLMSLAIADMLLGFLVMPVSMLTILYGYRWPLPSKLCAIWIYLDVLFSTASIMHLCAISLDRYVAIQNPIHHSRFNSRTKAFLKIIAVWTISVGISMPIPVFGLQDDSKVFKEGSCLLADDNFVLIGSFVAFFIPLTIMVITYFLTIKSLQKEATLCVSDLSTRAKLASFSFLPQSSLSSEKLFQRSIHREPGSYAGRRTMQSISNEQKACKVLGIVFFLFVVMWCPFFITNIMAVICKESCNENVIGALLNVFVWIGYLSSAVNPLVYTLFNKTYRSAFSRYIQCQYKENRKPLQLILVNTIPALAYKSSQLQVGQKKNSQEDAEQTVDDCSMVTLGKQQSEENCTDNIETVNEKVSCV

[20] = Chemical stability of the compound at pH 1.3 assessed as half life; assay type: physicochemical; details: buffer; procedure, shortened: as §3
[21] = Enzymatic stability of the compound in rat plasma assessed as half life; assay type: ADME, cell-free; procedure, shortened: as §2
Plasma [22] = experiment: Enzymatic stability of the compound in human plasma assessed observed rate constant; assay type: ADME, cell-free; procedure, shortened: as §2
Mus musculus [23] = experiment: Antinociceptive activity in CD1 mouse model of mechanical nociception assessed as effect on struggle response latency at 4 mg/kg, sc administered 30 mins before behavioral evaluation by paw pressure test; assay type: functional, organism-based
Procedure, shortened: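 Female CD1 mice (25–30 g). Paw pressure test: a blunt cone applied 450 g to the dorsal hindpaw until a struggle response; latency (s) recorded. Each hindpaw was tested twice, alternately, at 1 min intervals. Morphine or HPMC vehicle was given s.c. 30 min before testing. Values are the mean ± SEM of both hindpaws from 6–8 animals; one-way ANOVA with Bonferroni test.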

Mus musculus [24] = experiment: Antinociceptive activity in CD1 mouse model of mechanical nociception assessed as increase in morphine-induced struggle response latency at 12 to 16 mg/kg, sc administered 30 mins before behavioral evaluation by paw pressure test; assay type: functional, organism-based; procedure, shortened: as §1
Mus musculus [25] = experiment: Antinociceptive activity in CD1 mouse model of mechanical nociception assessed as effect on struggle response latency at 16 to 32 mg/kg, sc administered 30 mins before behavioral evaluation by paw pressure test; assay type: functional, organism-based; procedure, shortened: as §1
D(2) dopamine receptor = D(2) dopamine receptor (Rattus norvegicus, UniProt P61169); experiment: Displacement of [3H]-spiperone from dopamine D2 receptor in rat strriatum after 15 mins by liquid scintillation counting method
Sequence of D(2) dopamine receptor (P61169 whole entry): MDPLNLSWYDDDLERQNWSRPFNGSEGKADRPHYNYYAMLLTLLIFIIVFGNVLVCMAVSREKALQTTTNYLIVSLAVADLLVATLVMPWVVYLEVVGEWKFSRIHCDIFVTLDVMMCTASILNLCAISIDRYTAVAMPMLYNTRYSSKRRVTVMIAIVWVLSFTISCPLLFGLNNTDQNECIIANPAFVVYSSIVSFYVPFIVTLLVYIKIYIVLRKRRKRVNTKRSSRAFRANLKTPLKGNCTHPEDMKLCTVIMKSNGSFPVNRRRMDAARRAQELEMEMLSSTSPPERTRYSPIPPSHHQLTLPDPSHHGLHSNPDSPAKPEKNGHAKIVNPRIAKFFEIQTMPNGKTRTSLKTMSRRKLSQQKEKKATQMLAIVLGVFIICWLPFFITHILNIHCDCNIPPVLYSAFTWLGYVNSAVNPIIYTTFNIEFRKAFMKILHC

D(1A) dopamine receptor = D(1A) dopamine receptor (Rattus norvegicus, UniProt P18901); experiment: Binding affinity to dopamine D1 receptor in rat striatum by liquid scintillation counting method
Sequence of D(1A) dopamine receptor (P18901 whole entry): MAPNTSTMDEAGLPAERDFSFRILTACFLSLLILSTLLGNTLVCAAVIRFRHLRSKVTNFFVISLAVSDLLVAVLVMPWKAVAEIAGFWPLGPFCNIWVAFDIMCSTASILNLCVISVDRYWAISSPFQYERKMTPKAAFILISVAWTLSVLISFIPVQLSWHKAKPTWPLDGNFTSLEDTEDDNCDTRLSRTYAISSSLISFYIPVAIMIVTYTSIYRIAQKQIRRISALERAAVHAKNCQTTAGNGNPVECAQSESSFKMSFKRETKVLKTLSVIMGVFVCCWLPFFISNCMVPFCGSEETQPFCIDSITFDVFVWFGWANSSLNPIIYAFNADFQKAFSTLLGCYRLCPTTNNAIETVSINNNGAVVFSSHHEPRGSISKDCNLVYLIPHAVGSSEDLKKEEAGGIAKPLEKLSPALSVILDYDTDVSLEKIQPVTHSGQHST

Mus musculus [26] = experiment: Antinociceptive activity in CD1 mouse model of mechanical nociception assessed as effect on struggle response latency at 8 mg/kg, sc administered 30 mins before behavioral evaluation by paw pressure test; assay type: functional, organism-based; procedure, shortened: as §1

Row | Compound | Ratio Ki (Cavia porcellus) | Ki [4] [nM] | Ki [5] [nM] | other results
1 | CC(C)OC(=O)[C@]1(c2ccccc2)C[C@H]1CN1CCC(O)(c2ccc(Cl)cc2)CC1 | 5 | 214 | 43 | Activity (Mus musculus [1]): inactive; Activity (Mus musculus [2]): Active; Activity (Mus musculus [3]): inactive; Activity (Mus musculus [6]): Dose-dependent effect
2 | CC(C)OC(=O)[C@@]1(c2ccccc2)C[C@@H]1CN1CCC(O)(c2ccc(Cl)cc2)CC1 | > 250 | 1840 | 7 | half-life [7]: 2.72 days; K (Plasma [8]): 0.51 h⁻¹; Activity (Mus musculus [9]): Active; Activity (Homo sapiens): inactive; half-life [10]: 3.79 days; K (Plasma [11]): 3.26 h⁻¹; Activity (Mus musculus [2]): inactive; Activity [12]: inactive; half-life [13]: 68.4 min; Activity [14]: inactive; K [15]: 0.009 h⁻¹; solubility [16]: 3100 µg/mL (≈ 7.24 mM); Activity [17]: inactive; K [18]: 0.009 h⁻¹; Activity [19]: inactive; half-life [20]: 3.48 days; half-life [21]: 22.8 min; K (Plasma [22]): 0.01 h⁻¹
3 | CCOC(=O)[C@]1(c2ccccc2)C[C@H]1CN1CCC(O)(c2ccc(Cl)cc2)CC1 | 2.4 | 107 | 45 | –
4 | O=C(CCCN1CCC(O)(c2ccc(Cl)cc2)CC1)c1ccc(F)cc1 [HALOPERIDOL] | – | 16 | – | –
5 | CN1CC[C@]23c4c5ccc(O)c4O[C@H]2[C@@H](O)C=C[C@H]3[C@H]1C5 | – | – | – | Activity (Mus musculus [23]): inactive
6 | CC(C)OC(=O)[C@@]1(c2ccccc2)C[C@H]1CN1CCC(O)(c2ccc(Cl)cc2)CC1 | 24.4 | 1640 | 67 | Activity (Mus musculus [1]): inactive; Activity (Mus musculus [24]): Active; Activity (Mus musculus [2]): Active; Activity (Mus musculus [25]): inactive
7 | CC(C)OC(=O)[C@]1(c2ccccc2)C[C@@H]1CN1CCC(O)(c2ccc(Cl)cc2)CC1 | 10.5 | 209 | 20 | Activity (Mus musculus [1]): inactive; Activity (Mus musculus [25]): inactive
8 | CCCN1CCC=C(c2cc(-c3ccc(C)cc3)no2)C1 | – | – | 4.3 | –
9 | CCOC(=O)[C@@]1(c2ccccc2)C[C@H]1CN1CCC(O)(c2ccc(Cl)cc2)CC1 | 20.4 | 918 | 45 | –
10 | COC(=O)[C@@]1(c2ccccc2)C[C@@H]1CN1CCC(O)(c2ccc(Cl)cc2)CC1 | 1.1 | 142 | 129 | Ki (D(2) dopamine receptor): 4.97 µM; Ki (D(1A) dopamine receptor): > 10 µM
11 | CN1CCN(CCc2ccc(Cl)c(Cl)c2)CC1 | – | – | – | Activity (Mus musculus [26]): Active
12 | COC(=O)[C@]1(c2ccccc2)C[C@H]1CN1CCC(O)(c2ccc(Cl)cc2)CC1 | 3.6 | 40 | 11 | Ki (D(2) dopamine receptor): 5.62 µM; Ki (D(1A) dopamine receptor): > 10 µM
13 | O=C(O)[C@@]1(c2ccccc2)C[C@@H]1CN1CCC(O)(c2ccc(Cl)cc2)CC1 | 1.5 | 650 | 445 | –
14 | CCCOC(=O)[C@]1(c2ccccc2)C[C@@H]1CN1CCC(O)(c2ccc(Cl)cc2)CC1 | 10.4 | 146 | 14 | –
15 | CCCOC(=O)[C@]1(c2ccccc2)C[C@H]1CN1CCC(O)(c2ccc(Cl)cc2)CC1 | 6.1 | 73 | 12 | –
16 | COC(=O)C1(c2ccccc2)CC1CN1CCC(O)(c2ccc(Cl)cc2)CC1 (single isomer, unassigned; (+)) [listing 1 of 2 here] | – | 21.9 | 1.51 | Ki (D(2) dopamine receptor): 3.23 µM; Ki (D(1A) dopamine receptor): > 10 µM
17 | COC(=O)C1(c2ccccc2)CC1CN1CCC(O)(c2ccc(Cl)cc2)CC1 (single isomer, unassigned; (+)) [listing 2 of 2 here] | 14.5 | – | – | –
18 | CCCOC(=O)[C@@]1(c2ccccc2)C[C@H]1CN1CCC(O)(c2ccc(Cl)cc2)CC1 | 8.8 | 290 | 33 | –
19 | COC(=O)C1(c2ccccc2)CC1CN1CCC(O)(c2ccc(Cl)cc2)CC1 (racemic) | – | 61.1 | 14.6 | Ki (D(2) dopamine receptor): 5.2 µM; Ki (D(1A) dopamine receptor): > 10 µM
20 | CCOC(=O)[C@]1(c2ccccc2)C[C@@H]1CN1CCC(O)(c2ccc(Cl)cc2)CC1 | 42.2 | 57 | 1.35 | –
21 | COC(=O)C1(c2ccccc2)CC1CN1CCC(O)(c2ccc(Cl)cc2)CC1 (single isomer, unassigned; (-)) | – | 23.4 | 5.6 | Ki (D(2) dopamine receptor): 0.378 µM; Ki (D(1A) dopamine receptor): > 10 µM
22 | CCOC(=O)[C@@]1(c2ccccc2)C[C@@H]1CN1CCC(O)(c2ccc(Cl)cc2)CC1 | 25 | 1300 | 52 | –
23 | CCCOC(=O)[C@@]1(c2ccccc2)C[C@@H]1CN1CCC(O)(c2ccc(Cl)cc2)CC1 | 13.2 | 171 | 13 | –

— ChEMBL document CHEMBL4028917, “(+)-Methyl (1R,2S)-2-{[4-(4-Chlorophenyl)-4-hydroxypiperidin-1-yl]methyl}-1-phenylcyclopropanecarboxylate [(+)-MR200] Derivatives as Potent and Selective Sigma Receptor Ligands: Stereochemistry and Pharmacological Properties” (J Med Chem, 2018)
